Measured values published in PubChem BioAssay AID624042 (Vanderbilt High Throughput Screening Facility, 2012).

Molecular target: G protein-activated inward rectifier potassium channel 2 (Homo sapiens) + G protein-activated inward rectifier potassium channel 1 (Homo sapiens) (UniProt P48051+P48549)
Assay: GIRK1/2 Tl+ flux activators after pertussis toxin – cell-based, HEK-293 hGIRK1/2, pertussis toxin-treated, thallium flux, FluoZin-2, mechanism study for GIRK activator project, dose response (AID 624042)
Settings: HEK-293 hGIRK1/2 PTX-treated
Procedure, shortened: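 assay system = HEK-293 cells stably expressing rmGlu8 and human GIRK1/2, PTX-treated | buffer or medium = overnight pretreatment with 400 ng/mL pertussis toxin (PTX) | also added = thallium stimulus containing EC20 glutamate | timing = overnight 37 °C PTX, 4 min compound exposure before Tl+ | measured by = thallium-flux fluorescence with FluoZin-2 AM dye, sampled at 1 Hz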

G protein-activated inward rectifier potassium channel 2 (Homo sapiens) + G protein-activated inward rectifier potassium channel 1 (Homo sapiens), sequence (P48051 whole entry, looked up): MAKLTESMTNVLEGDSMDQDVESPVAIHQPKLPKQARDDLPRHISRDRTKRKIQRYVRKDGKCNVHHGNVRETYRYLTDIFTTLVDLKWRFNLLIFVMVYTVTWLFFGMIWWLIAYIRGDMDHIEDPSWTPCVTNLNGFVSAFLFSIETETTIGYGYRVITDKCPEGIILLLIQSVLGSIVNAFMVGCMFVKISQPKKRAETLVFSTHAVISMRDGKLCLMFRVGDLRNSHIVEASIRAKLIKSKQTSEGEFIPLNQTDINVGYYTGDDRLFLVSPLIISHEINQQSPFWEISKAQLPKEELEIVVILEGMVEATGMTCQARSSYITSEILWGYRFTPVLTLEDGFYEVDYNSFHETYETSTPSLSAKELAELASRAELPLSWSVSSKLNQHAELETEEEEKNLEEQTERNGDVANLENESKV
G protein-activated inward rectifier potassium channel 2 (Homo sapiens) + G protein-activated inward rectifier potassium channel 1 (Homo sapiens), sequence (P48549 whole entry, looked up): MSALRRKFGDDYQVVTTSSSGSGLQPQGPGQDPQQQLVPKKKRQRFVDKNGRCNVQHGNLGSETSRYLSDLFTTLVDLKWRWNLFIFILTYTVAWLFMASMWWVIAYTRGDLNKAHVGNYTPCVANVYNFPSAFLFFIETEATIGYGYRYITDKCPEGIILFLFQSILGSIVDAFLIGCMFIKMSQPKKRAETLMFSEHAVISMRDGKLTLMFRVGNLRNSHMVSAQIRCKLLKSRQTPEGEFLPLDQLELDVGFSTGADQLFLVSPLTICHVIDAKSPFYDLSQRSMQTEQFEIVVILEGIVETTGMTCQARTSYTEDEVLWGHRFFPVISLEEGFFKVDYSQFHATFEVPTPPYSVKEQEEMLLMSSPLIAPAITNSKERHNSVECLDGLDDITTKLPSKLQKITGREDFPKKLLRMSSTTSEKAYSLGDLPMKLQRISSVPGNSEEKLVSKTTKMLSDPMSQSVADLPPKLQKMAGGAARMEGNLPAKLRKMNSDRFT

SMILES	EC50 [µM]
Cc1ccc(NC(=O)Cc2ccccc2Cl)cc1S(=O)(=O)N(C)C	2.18
CCOc1ccccc1Nc1nnc(Cc2ccccc2Cl)c(=O)[nH]1	1.86
Cc1ccc(-c2nnn(CC(=O)NC3CC4CCC3C4)n2)cc1 (centres undefined)	4.22
Cc1cc(NC(=O)Nc2ccccc2)n(-c2ccccc2)n1	3.62
